Activity calls are given as the source filed them. The rule behind the calls is not given here.
Experiments:
HeLa = test: Antiproliferative activity against human HeLa cells after 48 hrs by MTT assay relative to control; assay type: functional, cell-based
Method in brief: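 HeLa cells exposed to compounds for 48 h; viability read as mitochondrial dehydrogenase activity by MTT reduction; IC50 values derived.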

Jurkat [1] = test: Induction of apoptosis in Jurkat cells at 5 uM after 36 hrs by flow cytometry; assay type: functional
Method in brief: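 Jurkat cells incubated 36 h with agents at 5 μM (DMSO control); apoptosis scored by flow cytometry after annexin-V/propidium iodide staining; two experiments.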

Jurkat [2] = test: Cell cycle arrest in Jurkat cells assessed as accumulation at G0/G1 phase at 25 uM after 15 hrs relative to control; assay type: functional, Homo sapiens
Method in brief: (§1)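 Jurkat cells treated 15 h (test agents 5 μM, colchicine 25 μM, DMSO vehicle control); DNA stained with Vybrant Orange and analysed by flow cytometry; percent of cells in G0/G1, S and G2/M given as mean ± SD.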

Jurkat [3] = test: Cell cycle arrest in Jurkat cells assessed as accumulation at S phase at 25 uM after 15 hrs relative to control; assay type: functional, Homo sapiens; method in brief: as §1
Jurkat [4] = test: Cell cycle arrest in Jurkat cells assessed as accumulation at G2/M phase at 25 uM after 15 hrs relative to control; assay type: functional, Homo sapiens; method in brief: as §1
Jurkat [5] = test: Cell cycle arrest in Jurkat cells assessed as accumulation at G0/G1 phase at 5 uM after 15 hrs relative to control; assay type: functional, Homo sapiens; method in brief: as §1
Jurkat [6] = test: Cell cycle arrest in Jurkat cells assessed as accumulation at S phase at 5 uM after 15 hrs relative to control; assay type: functional, Homo sapiens; method in brief: as §1
Jurkat [7] = test: Cell cycle arrest in Jurkat cells assessed as accumulation at G2/M phase at 5 uM after 15 hrs relative to control; assay type: functional, Homo sapiens; method in brief: as §1

Structure (SMILES)	IC50 (HeLa)	Activity (Jurkat [1])	other results
COc1cc2c(c(OC)c1OC)-c1ccc(OC)c(=O)cc1[C@@H](NC(C)=O)CC2 [COLCHICINE]	–	–	Activity (Jurkat [2]): 19%; Activity (Jurkat [3]): 23.1%; Activity (Jurkat [4]): 57.9%
COc1cc(C2C(C#N)=C(N)Oc3cc(C)n(C)c(=O)c32)cc(Br)c1O (stereo not drawn)	2.67 µM	50%	–
COc1cc(C2C(C#N)=C(N)Oc3cc(C)n(C)c(=O)c32)cc(Br)c1OC(C)=O (stereo not drawn)	3.5 µM	50%	–
COc1cc(C2C(C#N)=C(N)Oc3cc(C)n(C)c(=O)c32)cc(OC)c1OC (stereo not drawn)	43.3 µM	–	–
COc1cc(C2C(C#N)=C(N)Oc3cc(C)n(C)c(=O)c32)cc(Br)c1OC (stereo not drawn)	0.58 µM	50%	Activity (Jurkat [5]): 12%; Activity (Jurkat [6]): 19%; Activity (Jurkat [7]): 68.5%
Cc1cc2c(c(=O)o1)C(c1cccc(Br)c1)C(C#N)=C(N)O2 (stereo not drawn)	> 100 µM	–	–
Cc1cc2c(c(=O)n1C)C(c1ccc(Cl)c(Cl)c1)C(C#N)=C(N)O2 (stereo not drawn)	18.3 µM	–	Activity (Jurkat [1]; Homo sapiens): inactive

Now from value to compound, other results behind:

IC50 (HeLa)	Structure (SMILES)	Activity (Jurkat [1])	other results
35 µM	Cc1cc2c(c(=O)n1C)C(c1cccc([N+](=O)[O-])c1)C(C#N)=C(N)O2 (stereo not drawn)	–	Activity (Jurkat [1]; Homo sapiens): inactive
22.7 µM	COc1ccc(CCn2c(C)cc3c(c2=O)C(c2cc(OC)c(OC)c(OC)c2)C(C#N)=C(N)O3)cc1OC (stereo not drawn)	–	Activity (Jurkat [1]; Homo sapiens): inactive
1.08 µM	CCOc1c(Br)cc(C2C(C#N)=C(N)Oc3cc(C)n(C)c(=O)c32)cc1OC (stereo not drawn)	50%	–
0.33 µM	Cc1cc2c(c(=O)n1C)C(c1ccc(N(C)C)c(Br)c1)C(C#N)=C(N)O2 (stereo not drawn)	50%	Activity (Jurkat [5]): 14.4%; Activity (Jurkat [6]): 18.1%; Activity (Jurkat [7]): 67.5%
6.5 µM	Cc1cc2c(c(=O)n1C)C(c1cccc(Br)c1)C(C#N)=C(N)O2 (stereo not drawn)	50%	–
> 100 µM	Cc1cc2c(c(=O)n1C)C(c1ccc(C(C)C)cc1)C(C#N)=C(N)O2 (stereo not drawn)	–	Activity (Jurkat [1]; Homo sapiens): inactive
6.33 µM	Cc1cc2c(c(=O)n1C)C(c1ccc(F)c(Br)c1)C(C#N)=C(N)O2 (stereo not drawn)	50%	–

Reference: ChEMBL document CHEMBL1149527, “Antiproliferative and apoptosis inducing properties of pyrano[3,2-c]pyridones accessible by a one-step multicomponent synthesis” (Bioorg Med Chem Lett, 2007)
